Two compounds from ChEMBL document CHEMBL1139556, “Synthesis and biological evaluation of gemcitabine-lipid conjugate (NEO6002)” (Bioorg Med Chem Lett, 2005) can be followed below.

Data set [1] in a line: Ability (18 umol/kg) tested on mortality of non-diseased CD2F1 mice at day 8 (n=8). The data set is classed as ADME. The settings on record: CD2F1, mouse, in vivo. In outline:
(§1)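 Multiple-dose toxicity in non-diseased CD2F1 mice. Five or six daily doses given (schedule days 1–5 or 1–6). Mortality recorded, reported as % mortality at day 8.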

Data set [2] is described as follows: Ability (27 umol/kg) tested on mortality of non-diseased CD2F1 mice at day 8 (n=8). The data set is classed as ADME. The settings on record: CD2F1, mouse, in vivo. In outline:
as §1

Data set [3] in a line: Ability (36 umol/kg) tested on mortality of non-diseased CD2F1 mice at day 8 (n=8). The format is ADME. The settings on record: CD2F1, mouse, in vivo. In outline:
as §1

The test system of data set [4] is Cell line. In words: Ability (9 umol/kg) tested for inhibition of BxPC-3 human pancreatic tumor growth (n=8). The data set is classed as functional. In outline:
(§2)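 BxPC-3 human pancreatic tumour cells (5 × 10⁶) implanted subcutaneously in SCID mice. At 80–160 mm³, tumours randomised into groups. Dosing on days 1, 7, 15, 22, 26, 29 and 33, with an equal-volume vehicle control group. Tumour volume measured by Vernier calipers, followed up to 50 days. % growth = 100 × (Vt/V0), where V0 is the volume on the first treatment day.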

The subject of data set [5] is Cell line. The data set is described as follows: Ability (18 umol/kg) tested for inhibition of BxPC-3 human pancreatic tumor growth (n=8). The format is functional. In outline:
as §2

Data set [6] relates to Cell line. In words: Ability (36 umol/kg) tested for inhibition of BxPC-3 human pancreatic tumor growth (n=8). The data set is classed as functional. In outline: as §2

One may read the mortality as the percentage killed.

With `Nc1ccn([C@@H]2O[C@H](CO)[C@@H](O)C2(F)F)c(=O)n1` [GEMCITABINE], the mortality at 8 day was determined as 0% in data set [1], 100% in data set [2] and 100% in data set [3]. The Growth amounted to 1942% in the data set on Cell line [4] and 2007% with Cell line [5].

Consider `CCCCCCOCC(COP(=O)(OC)OCC(COP(=O)(OC)OCC(COCCCCCC)OCCCCCC)OC(=O)CCC(=O)OC[C@H]1O[C@@H](n2ccc(N)nc2=O)C(F)(F)[C@@H]1O)OCCCCCC` (stereo partly drawn), for which the Growth in the data set with Cell line [4] turned out to be 1387%; in the data set with Cell line [5], 1393%; with Cell line [6], 1022%.
